Counter-ions that a name gives are not always drawn.
Tests used:
Format in all cases: cell-based
K562/A02 [1] = assay: Reversal of P-gp-mediated resistance to adriamycin in human K562/A02 cells assessed as reduction in adriamycin IC50 at 5 uM after 48 hrs by MTT assay relative to control
Summary of the method: (§1)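 K562/A02 cells in RPMI 1640 with 10% FBS, seeded and grown 24 h. Cells given a series of ADM concentrations with or without modulator at 5 μM for 48 h at 37 °C. MTT added for 4 h, A570 read. ADM IC50 from dose–response curves. RF = IC50 without modulator / IC50 with modulator. Triplicates, three independent repeats.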

[2] = Cytotoxicity against human K562/A02 cells assessed as cell viability after 48 hrs by MTT assay; settings: K562/A02, 48 h
Summary of the method: (§2)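 K562 and ADM-resistant, P-gp-overexpressing K562/A02 cells seeded at 1~2×10^4 per well, grown 24 h, then given graded compound doses in medium. Exposure 48 h, 37 °C, 5% CO2. MTT added for a further 4 h, absorbance read at 570 nm. IC50 taken from dose–response curves. Each experiment run three times.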

K562 = assay: Cytotoxicity against human K562 cells assessed as cell viability after 48 hrs by MTT assay; settings: K562, 48 h; summary of the method: as §2
K562/A02 [3] = assay: Reversal of P-gp-mediated resistance to adriamycin in human K562/A02 cells assessed as reduction in adriamycin IC50 at 0.078 uM after 48 hrs by MTT assay relative to control
Summary of the method: (§3)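 K562/A02 cells in RPMI 1640 with 10% FBS, grown 24 h. Cells exposed 48 h at 37 °C to graded ADM concentrations, with or without modulator at 0.078–2.5 μM. MTT added for 4 h, A570 read. Reversal fold = ADM IC50 without modulator / ADM IC50 with modulator. Three independent experiments, mean±SEM.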

K562/A02 [4] = assay: Reversal of P-gp-mediated resistance to adriamycin in human K562/A02 cells assessed as reduction in adriamycin IC50 at 1.25 uM after 48 hrs by MTT assay relative to control; summary of the method: as §3
K562/A02 [5] = assay: Reversal of P-gp-mediated resistance to adriamycin in human K562/A02 cells assessed as reduction in adriamycin IC50 at 0.625 uM after 48 hrs by MTT assay relative to control; summary of the method: as §3
K562/A02 [6] = assay: Reversal of P-gp-mediated resistance to adriamycin in human K562/A02 cells assessed as reduction in adriamycin IC50 at 0.156 uM after 48 hrs by MTT assay relative to control; summary of the method: as §3
K562/A02 [7] = assay: Potency index, ratio of verapamil to compound for inhibition of P-gp-mediated adriamycin efflux in human K562/A02 cells assessed as intracellular adriamycin accumulation at 5 uM
K562/A02 [8] = assay: Reversal of P-gp-mediated resistance to adriamycin in human K562/A02 cells assessed as reduction in adriamycin IC50 at 2.5 uM after 48 hrs by MTT assay relative to control; summary of the method: as §3
K562/A02 [9] = assay: Inhibition of P-gp-mediated adriamycin efflux in human K562/A02 cells assessed as increase in intracellular accumulation of adriamycin preincubated for 60 mins followed by adriamycin addition measured after 90 mins by flow cytometry
Summary of the method: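 K562/A02 cells seeded at 1.5×10^5 per well. Modulator (0.5, 2.5 or 5 μM) or 0.1% DMSO vehicle pre-incubated 60 min. ADM 20 μM then added for 90 min. Cells washed three times in PBS at 4 °C. Retained ADM read as mean fluorescence intensity by flow cytometry. Means±SD of two independent experiments.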

K562/A02 [10] = assay: Reversal of P-gp-mediated resistance to adriamycin in human K562/A02 cells assessed as reduction in adriamycin IC50 at 0.31 uM after 48 hrs by MTT assay relative to control; summary of the method: as §3
K562/A02 [11] = assay: Inhibition of P-gp-mediated adriamycin efflux in human K562/A02 cells assessed as intracellular adriamycin accumulation at 5 uM preincubated for 60 mins followed by adriamycin addition measured after 90 mins by flow cytometry
Summary of the method: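 K562/A02 cells (ADM-induced, P-gp-overexpressing) seeded at 1.5×10^5/well; modulator or 0.1% DMSO vehicle pre-incubated 60 min, then 20 μM ADM added for 90 min; cells washed three times with PBS at 4°C; retained intracellular ADM read as mean fluorescence intensity by flow cytometry; means±SD of two independent experiments.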

[12] = (§4) Reversal of P-gp-mediated resistance to adriamycin in human K562/A02 cells assessed as reduction in adriamycin IC50 after 48 hrs by MTT assay; settings: K562/A02, 48 h; summary of the method: as §1
K562/A02 [13] = assay: as §4; summary of the method: as §1

SMILES | fold change (FC) (K562/A02 [1]) | IC50 [2] [µM] | IC50 (K562) [µM] | also measured
COc1cc2c(cc1OC)CN(CCc1ccc(-n3cc(COc4ccc(OC(F)(F)F)cc4)nn3)cc1)CC2 | 5.9 | > 100 | 37.4 | 
COc1cc2c(cc1OC)CN(CCn1cc(COc3ccccc3C(C)(C)C)nn1)CC2 | 9.6 | > 100 | > 100 | 
COc1cc2c(cc1OC)CN(CCn1cc(COc3ccc(C)cc3)nn1)CC2 | 6.2 | > 100 | > 100 | 
COc1cc2c(cc1OC)CN(CCc1ccc(-n3cc(COc4cccc5cccnc45)nn3)cc1)CC2 | 10 | > 100 | 28 | 
COc1ccc(OCc2cn(-c3ccc(CCN4CCc5cc(OC)c(OC)cc5C4)cc3)nn2)cc1 | 3.5 | > 100 | > 100 | 
COc1cc2c(cc1OC)CN(CCn1cc(COc3ccc(C(C)C)cc3)nn1)CC2 | 7.7 | > 100 | > 100 | 
CCc1ccc(OCc2cn(-c3ccc(CCN4CCc5cc(OC)c(OC)cc5C4)cc3)nn2)cc1 | 9.1 | > 100 | > 100 | 
COc1cc2c(cc1OC)CN(CCc1ccc(-n3cc(COc4ccccc4)nn3)cc1)CC2 | 31.4 | > 100 | > 100 | fold change (FC) (K562/A02 [3]): 1.6; fold change (FC) (K562/A02 [4]): 16.9; fold change (FC) (K562/A02 [5]): 11.3; fold change (FC) (K562/A02 [6]): 2.2; Ratio (K562/A02 [7]): 1.5; fold change (FC) (K562/A02 [8]): 20.3; inhibition (K562/A02 [9]): Dose-dependent effect; fold change (FC) (K562/A02 [10]): 7.2; Flu intensity (K562/A02 [11]): 1280; EC50 [12]: 0.193 µM; Activity (K562/A02 [13]): Dose-dependent effect
COc1cc2c(cc1OC)CN(CCn1cc(COc3ccccc3OC)nn1)CC2 | 4.1 | > 100 | > 100 | 
COc1cc2c(cc1OC)CN(CCc1ccc(-n3cc(COc4ccccc4NC(=O)c4ccccc4)nn3)cc1)CC2 | 23 | > 100 | > 100 | EC50 [12]: 0.484 µM
COc1cc2c(cc1OC)CN(CCc1ccc(-n3cc(COc4ccccc4[N+](=O)[O-])nn3)cc1)CC2 | 7.4 | > 100 | 48.8 | 
COc1cc2c(cc1OC)CN(CCc1ccc(-n3cc(COc4ccc(C)cc4)nn3)cc1)CC2 | 5.8 | > 100 | > 100 | 
COc1ccc(OCc2cn(CCN3CCc4cc(OC)c(OC)cc4C3)nn2)cc1 | 3.4 | > 100 | > 100 | 
COc1cc2c(cc1OC)CN(CCn1cc(COc3ccc(C)cc3C)nn1)CC2 | 4.6 | > 100 | > 100 | 
COc1cc2c(cc1OC)CN(CCn1cc(COc3cccc4ccccc34)nn1)CC2 | 5.7 | > 100 | > 100 | 
COc1cc2c(cc1OC)CN(CCn1cc(COc3ccc([N+](=O)[O-])cc3)nn1)CC2 | 3.1 | > 100 | > 100 | 
COc1cc2c(cc1OC)CN(CCc1ccc(-n3cc(COc4ccc(C(C)C)cc4)nn3)cc1)CC2 | 9.2 | > 100 | > 100 | 
COc1ccc(C(=O)Nc2ccccc2C(=O)Nc2ccc(CCN3CCc4cc(OC)c(OC)cc4C3)cc2)cc1OC | 30.4 | 50.1 | 19.6 | 
COc1cc2c(cc1OC)CN(CCn1cc(COc3ccc(C)c(C)c3)nn1)CC2 | 9.1 | > 100 | > 100 | 
COc1cc2c(cc1OC)CN(CCn1cc(COc3ccc(F)cc3)nn1)CC2 | 2.7 | > 100 | > 100 | 
CCc1ccc(OCc2cn(CCN3CCc4cc(OC)c(OC)cc4C3)nn2)cc1 | 6.1 | > 100 | > 100 | 
COc1cc2c(cc1OC)CN(CCn1cc(COc3ccc4ccccc4c3)nn1)CC2 | 3.6 | > 100 | > 100 | 
COc1cc2c(cc1OC)CN(CCn1cc(COc3ccc(C(C)(C)C)cc3)nn1)CC2 | 20.4 | > 100 | > 100 | 
COc1cc2c(cc1OC)CN(CCc1ccc(-n3cc(COc4cccc5ccccc45)nn3)cc1)CC2 | 21 | > 100 | > 100 | 
COc1ccc(CCN(C)CCCC(C#N)(c2ccc(OC)c(OC)c2)C(C)C)cc1OC (stereo unspecified) |  |  | 65.3 | 
COc1cc2c(cc1OC)CN(CCc1ccc(-n3cc(COc4ccc([N+](=O)[O-])cc4)nn3)cc1)CC2 | 5.4 | > 100 | 49.2 | 
COc1cc2c(cc1OC)CN(CCc1ccc(-n3cc(COc4ccc(C(C)(C)C)cc4)nn3)cc1)CC2 | 9.3 | > 100 | 21.1 | 
COc1cccc2c1C(=O)c1c(O)c3c(c(O)c1C2=O)C[C@@](O)(C(=O)CO)C[C@@H]3O[C@H]1C[C@H](N)[C@H](O)[C@H](C)O1 [DOXORUBICIN HYDROCHLORIDE] |  | 38 | 6.23 | 
COc1cc2c(cc1OC)CN(CCc1ccc(-n3cc(COc4ccc5ccccc5c4)nn3)cc1)CC2 | 8.5 | > 100 | > 100 | 

Reference: ChEMBL document CHEMBL3779819, “Design, synthesis and biological evaluation of LBM-A5 derivatives as potent P-glycoprotein-mediated multidrug resistance inhibitors” (Bioorg Med Chem, 2016)
